Test results from ChEMBL document CHEMBL5236607, “Membrane-Active Cyclic Amphiphilic Peptides: Broad-Spectrum Antibacterial Activity Alone and in Combination with Antibiotics” (J Med Chem, 2022).
Peptide text beside a SMILES is read from it.

Experiments:
Escherichia coli [1] = assay: Synergistic antibacterial activity against Escherichia coli ATCC 25922 fractional inhibitory concentration incubated for 24 hrs in presence of metronidazole by checkerboard assay; assay type: functional
Method in brief: (§1)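 Checkerboard assay in MH broth. Inoculum from an LB overnight culture set to 0.5 McFarland and diluted 1/150. […] Each agent was also titrated alone. Incubation 24 h at 37 °C. FIC = combination MIC/individual MIC; FICI = sum of the FICs. Triplicate.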

Escherichia coli [2] = assay: Synergistic antibacterial activity against Escherichia coli ATCC 25922 fractional inhibitory concentration index incubated for 24 hrs in presence of metronidazole by checkerboard assay; assay type: functional; method in brief: as §1
Pseudomonas aeruginosa [3] = assay: Synergistic antibacterial activity against Pseudomonas aeruginosa ATCC […] incubated for 24 hrs in presence of tobramycin by checkerboard assay; assay type: functional
Escherichia coli [4] = assay: Synergistic antibacterial activity against Escherichia coli ATCC 25922 assessed as fractional inhibitory concentration incubated for 24 hrs in presence of tobramycin by checkerboard assay; assay type: functional; method in brief: as §1
Staphylococcus aureus [5] = assay: Synergistic antibacterial activity against methicillin resistant Staphylococcus aureus ATCC BAA-1556 fractional inhibitory concentration incubated for 24 hrs in presence of levofloxacin by checkerboard assay; assay type: functional
Method in brief: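 Checkerboard assay. Inoculum from an LB overnight culture at 0.5 McFarland, diluted 1/150 in MH media. […] Incubated 37 °C for 24 h. FICI = MIC combination/MIC alone summed over both agents. Triplicate.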

Staphylococcus aureus [6] = assay: Bactericidal activity against methicillin resistant Staphylococcus aureus assessed as reduction in bacterial cells by time kill assay; assay type: functional, organism-based; conditions: TDE = time-dependent effect
Method in brief: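 Time-kill in Müller–Hinton media. […] Aliquots taken at 0–24 h, serially diluted and plated on MH agar. CFU counted after 24 h at 37 °C. Two independent experiments in triplicate.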

Klebsiella pneumoniae = assay: Antibacterial activity against multidrug resistant Klebsiella pneumoniae 1188718 after 24 hrs by microbroth dilution method; assay type: functional
[7] = Membrano-lytic effect in mammalian membrane mimic DOPC/cholesterol (10:1) large unilamellar vesicles assessed as calcein leakage measured at 5 to 50 microg/ml measured after 100 mins by multimode microplate reader assay; assay type: cell membranes; conditions: dose 5-50 µg/ml
Method in brief: (§2)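 Calcein (70 mM) loaded into extruded 100 nm LUVs: DOPC:DOPG 7:3 (w/w) as the bacterial mimic, DOPC/cholesterol 10:1 (w/w) as the mammalian mimic. Free dye removed by gel filtration. Liposomes at 40 μM final lipid in PBS mixed 1:1 with peptide (5–50 μg/mL). Fluorescence (ex 490/em 520 nm) read every 10 min for 100 min; Triton X-100 defines 100% release. Triplicate.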

Pseudomonas aeruginosa [8] = assay: Synergistic antibacterial activity against Pseudomonas aeruginosa ATCC […] assessed as fractional inhibitory concentration incubated for 24 hrs in presence of tobramycin by checkerboard assay; assay type: functional
[9] = Membrano-lytic effect in bacterial inner membrane mimic DOPC/DOPG (7:3) large unilamellar vesicles assessed as calcein leakage measured upto 100 mins by multimode microplate reader assay; assay type: cell membranes; conditions: dose 5-50 µg/ml; method in brief: as §2

In the case of `N=C(N)NCCC[C@@H]1NC(=O)[C@H](CCCNC(=N)N)NC(=O)[C@H](CCCNC(=N)N)NC(=O)[C@H](CCCNC(=N)N)NC(=O)[C@H](Cc2c[nH]c3ccccc23)NC(=O)[C@H](Cc2c[nH]c3ccccc23)NC(=O)[C@H](Cc2c[nH]c3ccccc23)NC(=O)[C@H](Cc2c[nH]c3ccccc23)NC(=O)[C@H](CCCNC(=N)N)NC(=O)[C@H](CCCNC(=N)N)NC1=O` (cyclo(RRRRRRWWWW)), the FIC (Escherichia coli [1]) is reported as 0.125 and the “fractional inhibitory concentration index (FICI)” value (Escherichia coli [2]) is reported as 0.625.

Work on `N=C(N)NCCC[C@@H]1NC(=O)[C@H](CCCNC(=N)N)NC(=O)[C@H](CCCNC(=N)N)NC(=O)[C@H](Cc2c[nH]c3ccccc23)NC(=O)[C@H](Cc2c[nH]c3ccccc23)NC(=O)[C@H](Cc2c[nH]c3ccccc23)NC(=O)[C@H](Cc2c[nH]c3ccccc23)NC(=O)[C@H](CCCNC(=N)N)NC(=O)[C@H](CCCNC(=N)N)NC1=O` yielded an MIC (Pseudomonas aeruginosa [3]) of 0.125 µg/mL, an FIC (Escherichia coli [4]) of 0.25 and an FIC (Staphylococcus aureus [5]) of 0.25. The Activity (Staphylococcus aureus [6]) was “Tde”, the MIC (Klebsiella pneumoniae) was greater than 64 µg/mL and the Activity [7] was 13%. For the same compound, the FIC (Pseudomonas aeruginosa [8]) was 0.25 and the Activity [9] was “Dose-Dependent Effect”.
